Experimental data reported in ChEMBL document CHEMBL2331469, “Discovery and Preliminary SAR of Arylpiperazines as Novel, Brainpenetrant Antiprion Compounds” (ACS Med Chem Lett, 2013).

System: not listed separately
Test: (§1) Cmax in wild type FVB mouse plasma at 10 mg/kg, po by LC-MS analysis
Format: ADME, organism-based
Parameters: dose 10 mg/kg, route oral
Details: FVB, plasma

Structure (SMILES) | Cmax
c1cncc(CN2CCN(c3ccc(-c4nc5ccccc5o4)cc3)CC2)c1 | 900 nM
COc1ccc(CN2CCN(c3ccc(-c4nc5ccccc5o4)cc3)CC2)cn1 | 700 nM

System: Plasma
Test: as §1
Format: ADME, organism-based
Parameters: dose 10 mg/kg, route oral
Details: in vivo

Structure (SMILES) | Cmax
c1cncc(CN2CCN(c3ccc(-c4nc5ccccc5s4)cc3)CC2)c1 | 600 nM

System: not listed separately
Test: Cytotoxicity against mouse ScN2a-cl3 cells assessed as cell viability after 5 days by calcein cell viability assay
Format: cell-based
Details: n2a-cl3, 120 h, read-out: LC50 (the source's name)
Method in brief: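 Viability of RML prion-infected ScN2a-cl3 cells was read with the fluorescent probe calcein-AM. It was run alongside each PrPSc ELISA EC50 measurement to rule out cytotoxicity, and LC50 was derived from 3 tests.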

Structure (SMILES) | CC50
Fc1ccc(CN2CCN(c3ccc(-c4nc5ccccc5o4)cc3)CC2)cn1 | > 10 µM
Cc1ccc(CN2CCN(c3ccc(-c4nc5ccccc5o4)cc3)CC2)cn1 | > 10 µM
c1csc(CN2CCN(c3ccc(-c4ncco4)cc3)CC2)c1 | > 10 µM
Cc1ccc(CN2CCN(c3ccc(-c4ncco4)cc3)CC2)o1 | > 10 µM
c1csc(CN2CCN(c3ccc(-c4nc5ccccc5o4)cc3)CC2)c1 | > 10 µM
c1cncc(CN2CCN(c3ccc(-c4ncco4)cc3)CC2)c1 | > 10 µM
c1cncc(CN2CCN(c3ccc(-c4nc5ccccc5o4)cc3)CC2)c1 | > 10 µM
c1cncc(CN2CCN(c3ccc(-c4nc5ccccc5s4)cc3)CC2)c1 | > 10 µM
Cc1ccc(CN2CCN(c3ccc(-c4nc5ccccc5o4)cc3)CC2)o1 | > 10 µM
COc1ccc(CN2CCN(c3ccc(-c4nc5ccccc5o4)cc3)CC2)cn1 | > 10 µM

System: not listed separately
Test: (§2) AUC (0 to 6 hrs) in wild type FVB mouse brain at 10 mg/kg, po by LC-MS analysis
Format: ADME, organism-based
Parameters: time < 6 hr, dose 10 mg/kg, route oral
Details: FVB, brain

Structure (SMILES) | AUC(0-t) at 6 h
COc1ccc(CN2CCN(c3ccc(-c4nc5ccccc5o4)cc3)CC2)cn1 | 3 µM·h

System: Brain
Test: as §2
Format: ADME, organism-based
Parameters: time < 6 hr, dose 10 mg/kg, route oral
Details: in vivo, 6 h

Structure (SMILES) | AUC
Fc1ccc(CN2CCN(c3ccc(-c4nc5ccccc5o4)cc3)CC2)cn1 | 1.3 µM·h
c1cncc(CN2CCN(c3ccc(-c4nc5ccccc5o4)cc3)CC2)c1 | 14.2 µM·h
c1cncc(CN2CCN(c3ccc(-c4nc5ccccc5s4)cc3)CC2)c1 | 14.4 µM·h

System: Liver microsomes
Test: Metabolic stability in human liver microsomes assessed as half life by LC-MS analysis
Format: ADME, Microsome
Details: not given

Structure (SMILES) | t1/2
Fc1ccc(CN2CCN(c3ccc(-c4nc5ccccc5o4)cc3)CC2)cn1 | 43.6 min
c1cncc(CN2CCN(c3ccc(-c4nc5ccccc5o4)cc3)CC2)c1 | 50.2 min
c1cncc(CN2CCN(c3ccc(-c4nc5ccccc5s4)cc3)CC2)c1 | 34.3 min
COc1ccc(CN2CCN(c3ccc(-c4nc5ccccc5o4)cc3)CC2)cn1 | > 60 min

System: not listed separately
Test: Cmax in wild type FVB mouse brain at 10 mg/kg, po by LC-MS analysis
Format: ADME, organism-based
Parameters: dose 10 mg/kg, route oral
Details: not given

Structure (SMILES) | Cmax
Fc1ccc(CN2CCN(c3ccc(-c4nc5ccccc5o4)cc3)CC2)cn1 | 400 nM
c1cncc(CN2CCN(c3ccc(-c4nc5ccccc5o4)cc3)CC2)c1 | 3600 nM
c1cncc(CN2CCN(c3ccc(-c4nc5ccccc5s4)cc3)CC2)c1 | 3000 nM
COc1ccc(CN2CCN(c3ccc(-c4nc5ccccc5o4)cc3)CC2)cn1 | 1600 nM

System: not listed separately
Test: AUC (0 to 6 hrs) in wild type FVB mouse plasma at 10 mg/kg, po by LC-MS analysis
Format: ADME, organism-based
Parameters: time < 6 hr, dose 10 mg/kg, route oral
Details: not given

Structure (SMILES) | AUC(0-t) at 6 h
Fc1ccc(CN2CCN(c3ccc(-c4nc5ccccc5o4)cc3)CC2)cn1 | 1.2 µM·h
c1cncc(CN2CCN(c3ccc(-c4nc5ccccc5o4)cc3)CC2)c1 | 4.2 µM·h
c1cncc(CN2CCN(c3ccc(-c4nc5ccccc5s4)cc3)CC2)c1 | 2.7 µM·h
COc1ccc(CN2CCN(c3ccc(-c4nc5ccccc5o4)cc3)CC2)cn1 | 1.1 µM·h

System: not listed separately
Test: Antiprion activity against sheep RML prion protein-infected in mouse ScN2a-cl3 cells assessed as reduction of PrPSc level after 5 days by ELISA
Format: cell-based
Details: Ovis aries, N2a-cl3, 120 h
Method in brief: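 RML prion-infected murine neuroblastoma ScN2a-cl3 cells. PrPSc levels were measured by ELISA, and EC50 was derived from 3 tests. Cell viability was run alongside each EC50 measurement in the same cells using calcein-AM fluorescence, to exclude cytotoxicity.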

Structure (SMILES) | EC50
COc1cccc(N2CCN(Cc3cccnc3)CC2)c1 | > 32 µM
Fc1ccc(CN2CCN(c3ccc(-c4nc5ccccc5o4)cc3)CC2)cn1 | 0.4 µM
Cc1ccc(CN2CCN(c3ccc(-c4nc5ccccc5o4)cc3)CC2)cn1 | > 10 µM
CC(=O)c1ccc(N2CCN(Cc3cccs3)CC2)cc1 | 1.95 µM
c1csc(CN2CCN(c3ccc(-c4ncco4)cc3)CC2)c1 | > 10 µM
Cc1ccc(CN2CCN(c3ccc(-c4ncco4)cc3)CC2)o1 | > 10 µM
c1csc(CN2CCN(c3ccc(-c4nc5ccccc5o4)cc3)CC2)c1 | 4.2 µM
COc1ccc(N2CCN(Cc3cccnc3)CC2)cc1 | > 32 µM
c1cncc(CN2CCN(c3ccc(-c4ncco4)cc3)CC2)c1 | > 10 µM
Fc1ccc(N2CCN(Cc3cccnc3)CC2)cc1 | > 32 µM
c1cncc(CN2CCN(c3ccc(-c4nc5ccccc5o4)cc3)CC2)c1 | 0.3 µM
COc1ccccc1N1CCN(Cc2cccnc2)CC1 | > 32 µM
CC(=O)c1ccc(N2CCN(Cc3ccc(C)o3)CC2)cc1 | 4.62 µM
CC(=O)c1ccc(N2CCN(Cc3ccccc3)CC2)cc1 | 0.71 µM
Clc1cccc(N2CCN(Cc3cccnc3)CC2)c1 | > 32 µM
c1cncc(CN2CCN(c3ccc(-c4nc5ccccc5s4)cc3)CC2)c1 | 0.4 µM
Cc1ccc(CN2CCN(c3ccc(-c4nc5ccccc5o4)cc3)CC2)o1 | 3.3 µM
Fc1ccccc1N1CCN(Cc2cccnc2)CC1 | > 32 µM
COc1ccc(CN2CCN(c3ccc(-c4nc5ccccc5o4)cc3)CC2)cn1 | 1.1 µM

System: Liver
Test: Metabolic stability in mouse liver microsomes assessed as half life by LC-MS analysis
Format: ADME, Microsome
Details: not given

Structure (SMILES) | t1/2
Fc1ccc(CN2CCN(c3ccc(-c4nc5ccccc5o4)cc3)CC2)cn1 | 7.3 min
c1cncc(CN2CCN(c3ccc(-c4nc5ccccc5o4)cc3)CC2)c1 | 9.2 min
c1cncc(CN2CCN(c3ccc(-c4nc5ccccc5s4)cc3)CC2)c1 | 17.3 min
COc1ccc(CN2CCN(c3ccc(-c4nc5ccccc5o4)cc3)CC2)cn1 | 25.2 min

System: N2a-cl3
Test: Antiprion activity against sheep RML prion protein-infected in mouse ScN2a-cl3 cells assessed as reduction of PrPSc level after 5 days by ELISA relative to control
Format: cell-based
Parameters: concentration or dose not given beside the values
Details: Ovis aries, dose or concentration not given here

Structure (SMILES) | inhibition
Clc1cccc(N2CCN(Cc3ccco3)CC2)c1 | 6%
c1ccc(N2CCN(Cc3cccnc3)CC2)cc1 | 4%
Clc1cccc(N2CCN(Cc3cc(Br)cs3)CC2)c1 | 34%
CC(=O)c1ccc(N2CCN(Cc3cccs3)CC2)cc1 | 91%
Clc1ccc(N2CCN(Cc3ccc(Br)s3)CC2)cc1 | 12%
CC(=O)c1ccc(N2CCN(Cc3sccc3C)CC2)cc1 | 78%
c1ccc(CN2CCN(c3ccccc3)CC2)cc1 | 5%
Clc1cccc(N2CCN(Cc3ccccc3)CC2)c1 | 7%
COc1ccc(N2CCN(Cc3cccnc3)CC2)cc1 | 10%
Fc1ccc(N2CCN(Cc3cccnc3)CC2)cc1 | 27%
Clc1ccc(N2CCN(Cc3cccnc3)CC2)cc1 | 0%
COc1ccc(N2CCN(Cc3cccs3)CC2)cc1 | 16%
CC(=O)c1ccc(N2CCN(Cc3ccc(C)o3)CC2)cc1 | 78%
COc1ccc(N2CCN(Cc3ccccc3)CC2)cc1 | 7%
CC(=O)c1ccc(N2CCN(Cc3ccccc3)CC2)cc1 | 94%
Clc1cccc(N2CCN(Cc3cccnc3)CC2)c1 | 4%
CC(=O)c1ccc(N2CCN(Cc3cccnc3)CC2)cc1 | 73%
Clc1ccc(N2CCN(Cc3ccco3)CC2)cc1 | 13%
Clc1ccc(N2CCN(Cc3ccccc3)CC2)cc1 | 6%
Fc1ccc(N2CCN(Cc3ccccc3)CC2)cc1 | 7%
COc1ccc(N2CCN(Cc3ccc(Br)o3)CC2)cc1 | 6%
CC(=O)c1ccc(N2CCN(Cc3ccco3)CC2)cc1 | 96%
